The array DNA melting data of Ke et al. (doi:10.1101/2024.01.08.574731)

What was measured:
[1] = folding enthalpy; higher = less favourable; fluorescence melt of hairpins on a sequencing array, two-state fit; details: sodium 0.088 M
How it was run: (§1)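 With Cy3 and quencher oligos annealed, library hairpins on a sequenced MiSeq flow cell were imaged for Cy3 fluorescence in 50 mM Na-HEPES pH 8.0, 25 mM NaCl, in 2.5 °C steps up to 60 °C. Melting temperature and folding enthalpy were derived from bootstrapped two-state fits of signals normalised to pre-quench Cy3 and to control constructs. Four replicates were combined by inverse variance, with fitted temperatures raised by 9.35 °C to match UV melts.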

[2] = melting temperature; fluorescence melt of hairpins on a sequencing array, two-state fit, raised by 9.35 °C to match UV melts; details: sodium 0.088 M
How it was run: as §1

| Sequence | folding enthalpy [1] [kcal/mol] | Tm [2] [°C] |
| --- | --- | --- |
| GTGAAACGAAAGTTCCAC (((.(((....))).))) | -22.8 | 43.9 |
| GTGCACACGAAAGTGCAC (((..(((....)))))) | -30.8 | 60 |
| GATCGCGATGGCGATC ((((((....)))))) | -37.7 | 68.8 |
| CGGTGGAAACACCG (((((....))))) | -26.1 | 68 |
| GTGAACGGAAACATTCAC (((((.(....).))))) | -31.7 | 35.4 |
| GATGGCGAAAGCCGAATC ((((((....)))..))) | -8.36 | 34.4 |
| GATCGGGATACCGATC ((((((....)))))) | -45.8 | 65.7 |
| GCACGCGAAAGCGCTTGC ((((((....)))..))) | -13.3 | 42.8 |
| GATCCGGCTCCGGATC ((((((....)))))) | -38.4 | 59.1 |
| GTTAAGGGAAACCTTGAC ((.((((....)))).)) | -29.3 | 37.4 |
| GGATACGAAAGTACTTCC ((((((....)))..))) | -17.1 | 34.8 |
| GCGTAGCGAAAGCCCCGC (((..((....))..))) | -6.69 | 35.9 |
| GATCCCCAGCGGGATC ((((((....)))))) | -30.7 | 59.8 |
| GCTACGCGAAAGCCGAGC (((..((....))..))) | -15.6 | 43.4 |
| GTATCGCGAAAGCGTAC (((.(((....)))))) | -12.1 | 44.5 |
| GTTGCGCGAAAGCGTAAC (((.(((....))).))) | -29.8 | 58.1 |
| GTCGGTGCGAAAGCAGAC (((..(((....)))))) | -14.2 | 45.2 |
| GATCACGCTCGTGATC ((((((....)))))) | -45.5 | 60.9 |
| GCGTGCGAAAGCAATCGC ((((((....)))..))) | -22.6 | 52.7 |
| GCCCTGCGAAAGCACCGC ((..(((....)))..)) | -7.84 | 32.4 |
| GGTGAGGGAAACCTCGCC ((.((((....)))).)) | -36.5 | 58.1 |
| GAATCCGAAAGGATGTTC ((((((....)))..))) | -13.8 | 37.3 |
| GCTACGCGAAAGCATTGC ((.(.((....)).).)) | -12.7 | 38.7 |

| Sequence | folding enthalpy [1] [kcal/mol] | Tm [2] [°C] |
| --- | --- | --- |
| GCCCAACGAAAGTTCGGC (((.(((....))).))) | -29.9 | 45.5 |
| GATCGTTACTACGATC ((((((....)))))) | -42.8 | 55.1 |
| GAACGCGGAAACGCACTC ((..(((....)))..)) | -8.19 | 30.1 |
| GATCGTAGTGACGATC ((((((....)))))) | -33.7 | 56.6 |
| GATCTCGAACGAGATC ((((((....)))))) | -40.8 | 60.2 |
| GATCTTACGCAAGATC ((((((....)))))) | -31.1 | 42.9 |
| GGGTTCGAAAGAATACCC ((((((....)))..))) | -24.9 | 40.5 |
| GGCTTCGAAAGAAAAGCC ((((((....)))..))) | -28 | 46.6 |
| GGCCCTGGAAACAGGGTC (.(((((....))))).) | -36 | 58.9 |
| GGTCTCGAAAGAGATACC ((((((....)))..))) | -15.2 | 38.7 |
| GATCTGTAGCAGATC ((((((...)))))) | -37.4 | 47.3 |
| GACATCGGAAACGGTGTC ((((.((....)).)))) | -47 | 52.2 |
| GCGATACCTCGC ((((....)))) | -24.9 | 51.4 |
| GCCTTGCGAAAGCACCGC ((..(((....)))..)) | -10.6 | 42.6 |
| GTACACGAAAGTGTCTAC ((((((....)))..))) | -10.6 | 35.8 |
| GCTATGGGAAACCGTAGC ((((.((....)).)))) | -44.1 | 51.9 |
| CGCTTCGGAAACGACGCG (((.(((....))).))) | -48.8 | 51.5 |
| GTCGCCGAAAGGCTTGAC ((((((....)))..))) | -12.1 | 39.7 |
| GCGGATCGAAAGATACGC (((.(((....))).))) | -40.3 | 68.7 |
| GCCAGCGAAAGCTGTGGC ((((((....)))..))) | -15.1 | 56.6 |
| GATCAAGGAGTTGATC ((((((....)))))) | -29.5 | 45.3 |
| GTAGAAGGAAACCTCTAC (((((.(....).))))) | -18.1 | 33.4 |
| GTACTCGAAAGAGTTTAC ((((((....)))..))) | -9.32 | 30 |
